In the library only some 2.5% were active in any assay of this set; here they are far more common.
TDP2 absorb: blocks human TDP2 phosphodiesterase activity; AID 720702; inhibition, % at 12.8 µM; 0.34% of 370,000 active; recombinant TDP2, T5PNP hydrolysis, p-nitrophenol absorbance 415 nm;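 active means inhibition above the mean of all tested compounds plus 3 SD, set per campaign, cut at about 25% in these data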;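 further: 0% = DMSO with enzyme and 100% = buffer with substrate but no TDP2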
Target sequence (O95551 whole entry, looked up): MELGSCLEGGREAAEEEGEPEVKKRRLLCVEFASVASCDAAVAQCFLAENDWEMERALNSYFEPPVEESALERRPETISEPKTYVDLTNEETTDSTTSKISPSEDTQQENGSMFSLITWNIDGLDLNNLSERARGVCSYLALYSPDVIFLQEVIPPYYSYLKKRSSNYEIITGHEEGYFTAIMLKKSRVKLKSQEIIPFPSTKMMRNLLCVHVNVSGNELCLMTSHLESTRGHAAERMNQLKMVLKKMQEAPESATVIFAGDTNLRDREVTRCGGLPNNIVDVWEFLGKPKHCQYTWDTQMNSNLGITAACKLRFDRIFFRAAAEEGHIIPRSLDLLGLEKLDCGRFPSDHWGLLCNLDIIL
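System: recombinant human TDP2 / Amount: 120 nM TDP2 per well / Also added: 5 mM T5PNP chromogenic substrate / Doses: 12.8 µM single point, 1% DMSO / Incubation: 2 h at 37 °C / Detection: p-Nitrophenol epi absorbance / Evaluation: % inhibition relative to enzyme-containing and enzyme-free wells / Repeats: singlicate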
GSTO1 inh: counter-screen for RBBP9 inhibitors: inhibitors of human GSTO1 | AID 1974 | 1.1% of 300,000 active | inhibition, % at 5.96 µM | recombinant GSTO1, activity-based probe fluorescence polarization | P78417;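 active means inhibition above the campaign mean inhibition plus 3 SD, cut at about 35% in these data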;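 further: 0% = GSTO1-1 with DMSO and 100% = wells lacking GSTO1-1 enzyme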
PRMT1 FP inh: inhibitors of human PRMT1 | Q99873 | recombinant PRMT1, activity-based probe fluorescence polarization | inhibition, % at 2.79 µM | 1.3% of 370,000 active;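 active means inhibition above about 21% made by adding two undisclosed values, limit read from the data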
E coli Lon inh: E. coli protease La inhibition; purified E. coli Lon protease, fluorescence polarization; P0A9M0; 0.42% of 360,000 active; inhibition, % at 7.94 µM; in the data active means inhibition above about 13%, passing the limit was not always enough;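 further: 0% = enzyme with probe and DMSO and 100% = no enzyme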
PAD4 FP inh: PAD4 (human) enzyme inhibition | recombinant PAD4, RCA probe fluorescence polarization | inhibition, % at 6.36 µM | 0.41% of 330,000 active | AID 485272;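 active means percent inhibition above a cutoff equal to the mean of all tested compounds plus 3 SD, cut at about 15% in these data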;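 further: 0% = PAD4 with RCA probe and DMSO and 100% = probe without PAD4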
TDP2 confirm: confirmation of human TDP2 inhibitors; recombinant human TDP2, absorbance read-out; shares compounds with TDP2 absorb; AID 743263; 22% of 1,100 active; inhibition, % at 12.8 µM; in the data active means inhibition above about 25%;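 further: 0% = vehicle with enzyme and 100% = no enzyme buffer only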
* marks the source's active call; other numbers are inactive results.

`COc1ccc(C(=O)OCC(=O)c2ccc(C3CCCCC3)cc2)cc1` gave TDP2 absorb 9, GSTO1 inh 0, PRMT1 FP inh 0, E coli Lon inh -10 and PAD4 FP inh 2.
Screening CN1CCN(CCOCCOc2ccc(Br)cc2Cl)CC1 returned TDP2 absorb 29*, GSTO1 inh 1, PRMT1 FP inh 1, E coli Lon inh -2, PAD4 FP inh -4 and TDP2 confirm 8.
For Cc1ccc(NCc2nc3ccccc3n2C)cc1 the results were TDP2 absorb 0, GSTO1 inh 3, PRMT1 FP inh 0, E coli Lon inh -2 and PAD4 FP inh 3.
Screening O=C(COC(=O)c1ccc([N+](=O)[O-])s1)Nc1ccc(F)cc1 returned TDP2 absorb 47*, PRMT1 FP inh 0, E coli Lon inh -1, PAD4 FP inh -1 and TDP2 confirm 31*.
Fc1ccc(-c2nc3c4ccccc4ccn3c2Cc2ccsc2)cc1 was read as TDP2 absorb 3, PRMT1 FP inh 0 and E coli Lon inh -8.
For COc1ccc(OC)c(S(=O)(=O)N2CCCCC2C(=O)N2CCN(c3ccccc3F)CC2)c1 (centres undefined) the results were TDP2 absorb 0 and PRMT1 FP inh 11.
For Cc1cccc(NC(=S)NNC(=O)COc2ccc(Cl)cc2Cl)c1 the results were TDP2 absorb -12, GSTO1 inh 8, PRMT1 FP inh 17, E coli Lon inh -10 and PAD4 FP inh 1.
Cc1nonc1NC(=O)CSc1nc(CCC2CCCC2)nc2ccccc12 was read as TDP2 absorb 25*, GSTO1 inh -25, PRMT1 FP inh 0, E coli Lon inh -2, PAD4 FP inh 0 and TDP2 confirm 0.
Screening O=C(COC(=O)CNS(=O)(=O)c1ccc(Br)cc1Cl)NC1CCCC1 returned TDP2 absorb -15, GSTO1 inh -6, PRMT1 FP inh 5, E coli Lon inh -7 and PAD4 FP inh 2.
`CCOC(=O)c1c(C)oc2c1c(C=NCC1CCCO1)c(O)c1ccccc12` (centres undefined) gave TDP2 absorb 29*, PRMT1 FP inh 18, E coli Lon inh 29 and TDP2 confirm 11.
CCOC(=O)[C@]12CCC=C1N(CCC1=CCCCC1)C(=O)[C@H](CC(=O)NCCCCc1ccccc1)C2 was read as TDP2 absorb 5, PRMT1 FP inh -2 and E coli Lon inh 0.
Screening N#CC(C#N)=C1NC(N)=C(C#N)C(c2ccccc2)=C1C#N returned TDP2 absorb 32*, GSTO1 inh -5, PRMT1 FP inh 18, E coli Lon inh -27, PAD4 FP inh 3 and TDP2 confirm 29*.
Screening CCNC(=S)NS(=O)(=O)c1ccc(Cl)cc1 returned TDP2 absorb 37*, GSTO1 inh 1, PRMT1 FP inh 0, E coli Lon inh -2, PAD4 FP inh -1 and TDP2 confirm 3.
For CC(=O)c1ccc(NC(=O)NC2CCCCN(Cc3cccc(Cl)c3)C2=O)cc1 (centres undefined) the results were TDP2 absorb -17 and PRMT1 FP inh -4.
For COc1cccc(NC(=O)NC2CCCc3ccccc32)c1 (centres undefined) the results were TDP2 absorb 0, GSTO1 inh 4, PRMT1 FP inh -1, E coli Lon inh 2 and PAD4 FP inh -2.
Cc1ccc(NS(=O)(=O)c2cccc(C(=O)N3CCCCCCC3)c2)cc1 was read as TDP2 absorb -11, GSTO1 inh 4, PRMT1 FP inh 5, E coli Lon inh 7 and PAD4 FP inh -2.
CN1CCN(CC(=O)Nc2ccc(S(=O)(=O)N(C)C)cc2)CC1 was read as TDP2 absorb 33*, GSTO1 inh -1, PRMT1 FP inh 3, E coli Lon inh -5, PAD4 FP inh 2 and TDP2 confirm 10.
`COc1ccc(CNC(=S)Nc2ccc(OC)cc2)cc1` gave TDP2 absorb 4, GSTO1 inh 4, PRMT1 FP inh 1, E coli Lon inh 8 and PAD4 FP inh -2.
For CC(=O)c1ccc2c(c1)C1C=CCC1C(c1ccncc1)N2 (centres undefined) the results were TDP2 absorb 32*, GSTO1 inh 44*, PRMT1 FP inh 9, E coli Lon inh 7, PAD4 FP inh -10 and TDP2 confirm 14.
